Calls of active or inactive are those of the source. The calls are words filed in the database; no cut-off is given here.
Experiments:
[1] = molecular target: T1, Phosphatidylinositol 4,5-bisphosphate 3-kinase catalytic subunit delta isoform (Homo sapiens) (UniProt O00329); test: Inhibition of PI3Kdelta in human SU-DHL-5 cells assessed as inhibition of 4EBP1 phosphorylation at 1 to 5 uM measured after 3 hrs by western blot assay; type: cell-based; settings: dose 1-5 µM
T1 sequence (whole entry): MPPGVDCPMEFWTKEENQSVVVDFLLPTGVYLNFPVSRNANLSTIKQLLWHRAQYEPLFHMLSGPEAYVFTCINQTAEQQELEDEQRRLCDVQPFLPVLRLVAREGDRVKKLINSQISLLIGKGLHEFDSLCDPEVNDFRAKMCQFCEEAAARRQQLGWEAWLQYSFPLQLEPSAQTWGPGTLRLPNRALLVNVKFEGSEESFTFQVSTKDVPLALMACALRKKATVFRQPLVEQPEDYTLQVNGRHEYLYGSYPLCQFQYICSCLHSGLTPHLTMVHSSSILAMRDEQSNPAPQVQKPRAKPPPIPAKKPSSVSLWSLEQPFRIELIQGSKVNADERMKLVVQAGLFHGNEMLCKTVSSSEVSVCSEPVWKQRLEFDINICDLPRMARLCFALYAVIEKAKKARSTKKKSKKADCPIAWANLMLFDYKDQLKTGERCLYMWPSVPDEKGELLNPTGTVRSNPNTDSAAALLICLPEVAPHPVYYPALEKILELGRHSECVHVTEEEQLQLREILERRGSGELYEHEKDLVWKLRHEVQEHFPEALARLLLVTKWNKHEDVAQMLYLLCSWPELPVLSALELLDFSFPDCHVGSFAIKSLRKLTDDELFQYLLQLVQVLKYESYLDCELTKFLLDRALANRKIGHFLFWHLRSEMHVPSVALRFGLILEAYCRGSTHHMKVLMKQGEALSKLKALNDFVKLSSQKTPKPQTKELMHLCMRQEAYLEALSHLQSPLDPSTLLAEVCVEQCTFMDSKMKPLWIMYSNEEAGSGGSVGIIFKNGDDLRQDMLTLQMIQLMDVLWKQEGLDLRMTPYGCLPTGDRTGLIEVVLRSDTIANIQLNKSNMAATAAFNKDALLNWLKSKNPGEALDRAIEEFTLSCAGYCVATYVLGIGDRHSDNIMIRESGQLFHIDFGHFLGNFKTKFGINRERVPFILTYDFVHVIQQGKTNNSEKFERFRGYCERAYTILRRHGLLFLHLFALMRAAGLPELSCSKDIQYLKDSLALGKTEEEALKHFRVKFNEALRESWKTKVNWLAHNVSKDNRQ
Outline: (§1)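 Treatment lasted 3 h: SUDHL-5 at 1 μM, MOLT-4 at 5 μM. Cells washed twice in cold PBS and lysed. Proteins resolved on 10–12% SDS-PAGE and blotted to PVDF. Probed for p-AKT S473, p-AKT T308, p-S6 and p-4E-BP1, with β-actin as loading control.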

SU-DHL-5 = test: Antiproliferative activity against human SU-DHL-5 cells assessed as cell viability at 10 uM by CellTiter-Glo luminescent cell viability assay (reference value: 100%); type: functional; settings: read-out: Activity
MOLT-4 [2] = test: Induction of apoptosis in human MOLT-4 cells assessed as viable cells at 20 uM measured after 24 hrs by AnnexinV-FITC/PI staining based flowcytometry method (reference value: 95.3%); type: functional; settings: read-out: Activity
Outline: (§2)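 Cells exposed to 20 μM compound for 24 h, washed with cold PBS, and stained with Annexin V-FITC and propidium iodide for 15 min at room temperature. Viable, early apoptotic, late apoptotic and necrotic populations quantified by flow cytometry.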

[3] = molecular target: T1, Phosphatidylinositol 4,5-bisphosphate 3-kinase catalytic subunit delta isoform (Homo sapiens); test: Inhibition of PI3Kdelta in human MOLT-4 cells assessed as inhibition of 4EBP1 phosphorylation at 1 to 5 uM measured after 3 hrs by western blot assay; type: cell-based; settings: dose 1-5 µM; outline: as §1
SU-DHL10 = test: Induction of apoptosis in human SU-DHL-10 cells assessed as necrotic cells at 20 uM measured after 24 hrs by AnnexinV-FITC/PI staining based flowcytometry method (reference value: 0.2%); type: functional; outline: as §2
Homo sapiens = species on record: Homo sapiens; test: Selectivity ratio of IC50 for recombinant human full length His-tagged p110gamma expressed in baculovirus expression system to IC50 for recombinant human full length His-tagged p110delta/p85alpha expressed in baculovirus expression system
MOLT-4 [4] = test: Induction of apoptosis in human MOLT-4 cells assessed as late apoptotic cells at 20 uM measured after 24 hrs by AnnexinV-FITC/PI staining based flowcytometry method (reference value: 2.17%); type: functional; outline: as §2
[5] = Toxicity in Balb/c nude mouse xenografted with human MOLT-4 cells assessed as changes in body weight at 10 mg/kg, po administered via gavage qd for 57 days; type: organism-based; settings: in vivo, 1368 h, dose 10 mg/kg/day, time 57 day
Outline: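 MOLT-4 cells (2×10^6 in 0.1 mL D-PBS) implanted subcutaneously on the back of BALB/c-nude mice. Once tumours grew, mice were dosed daily by oral gavage at 10 mg/kg for 57 consecutive days. Tumours measured by caliper, with volume = ½ × […]. Body weight was tracked over the same period.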

[6] = molecular target: T1, Phosphatidylinositol 4,5-bisphosphate 3-kinase catalytic subunit delta isoform (Homo sapiens); test: Inhibition of PI3Kdelta in human SU-DHL-5 cells assessed as inhibition of S6 phosphorylation at 1 to 5 uM measured after 3 hrs by western blot assay; type: cell-based; settings: dose 1-5 µM; outline: as §1
MOLT-4 [7] = test: Induction of apoptosis in human MOLT-4 cells assessed as necrotic cells at 20 uM measured after 24 hrs by AnnexinV-FITC/PI staining based flowcytometry method (reference value: 0.51%); type: functional; outline: as §2
[8] = AUC (last) in Sprague-Dawley rat at 1 mg/kg, po measured for 24 hrs by LC-MS/MS analysis; type: ADME, organism-based; set-up: route oral, dose 1 mg/kg, time 24 hrs; settings: in vivo
Outline: (§3)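 Sprague-Dawley rats dosed orally at 1 or 3 mg/kg, three animals per group. Blood sampled at 0.25, 0.5, 1, 2, 4, 8 and 24 h post-dose. Plasma separated by centrifugation, extracted and quantified by LC-MS/MS. PK parameters (Cmax, AUClast, Tmax, t1/2) derived by non-compartmental software.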

[9] = molecular target: PI3-kinase p110-alpha/p85-alpha (Homo sapiens, UniProt P42336); test: Inhibition of recombinant human full length N-terminal His-tagged p110alpha/p85alpha expressed in baculovirus expression system measured after 60 mins in presence of ATP by ATP-competitive binding assay
Outline: (§4)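 SelectScreen ATP-competitive assay using 10-point titration with 1 μM top final compound concentration. Kinase, substrate and ATP mixed in 30 mM HEPES buffer and reacted 60 min. IC50 taken as the mean of three independent experiments.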

[10] = molecular target: PI3-kinase p110-delta/p85-alpha (Homo sapiens, UniProt O00329); test: Inhibition of recombinant human full length His-tagged p110delta/p85alpha expressed in baculovirus expression system measured after 60 mins in presence of ATP by ATP-competitive binding assay; outline: as §4
[11] = Cmax in Sprague-Dawley rat at 1 mg/kg, po measured for 24 hrs by LC-MS/MS analysis; type: ADME, organism-based; set-up: route oral, dose 1 mg/kg, time 24 hrs; settings: in vivo; outline: as §3
[12] = molecular target: Phosphatidylinositol 4,5-bisphosphate 3-kinase catalytic subunit beta isoform (Homo sapiens, UniProt P42338); test: Inhibition of recombinant human full length His-tagged p110beta expressed in baculovirus expression system measured after 60 mins in presence of ATP by ATP-competitive binding assay; outline: as §4
Sequence of Phosphatidylinositol 4,5-bisphosphate 3-kinase catalytic subunit beta isoform (P42338 whole entry, canonical isoform): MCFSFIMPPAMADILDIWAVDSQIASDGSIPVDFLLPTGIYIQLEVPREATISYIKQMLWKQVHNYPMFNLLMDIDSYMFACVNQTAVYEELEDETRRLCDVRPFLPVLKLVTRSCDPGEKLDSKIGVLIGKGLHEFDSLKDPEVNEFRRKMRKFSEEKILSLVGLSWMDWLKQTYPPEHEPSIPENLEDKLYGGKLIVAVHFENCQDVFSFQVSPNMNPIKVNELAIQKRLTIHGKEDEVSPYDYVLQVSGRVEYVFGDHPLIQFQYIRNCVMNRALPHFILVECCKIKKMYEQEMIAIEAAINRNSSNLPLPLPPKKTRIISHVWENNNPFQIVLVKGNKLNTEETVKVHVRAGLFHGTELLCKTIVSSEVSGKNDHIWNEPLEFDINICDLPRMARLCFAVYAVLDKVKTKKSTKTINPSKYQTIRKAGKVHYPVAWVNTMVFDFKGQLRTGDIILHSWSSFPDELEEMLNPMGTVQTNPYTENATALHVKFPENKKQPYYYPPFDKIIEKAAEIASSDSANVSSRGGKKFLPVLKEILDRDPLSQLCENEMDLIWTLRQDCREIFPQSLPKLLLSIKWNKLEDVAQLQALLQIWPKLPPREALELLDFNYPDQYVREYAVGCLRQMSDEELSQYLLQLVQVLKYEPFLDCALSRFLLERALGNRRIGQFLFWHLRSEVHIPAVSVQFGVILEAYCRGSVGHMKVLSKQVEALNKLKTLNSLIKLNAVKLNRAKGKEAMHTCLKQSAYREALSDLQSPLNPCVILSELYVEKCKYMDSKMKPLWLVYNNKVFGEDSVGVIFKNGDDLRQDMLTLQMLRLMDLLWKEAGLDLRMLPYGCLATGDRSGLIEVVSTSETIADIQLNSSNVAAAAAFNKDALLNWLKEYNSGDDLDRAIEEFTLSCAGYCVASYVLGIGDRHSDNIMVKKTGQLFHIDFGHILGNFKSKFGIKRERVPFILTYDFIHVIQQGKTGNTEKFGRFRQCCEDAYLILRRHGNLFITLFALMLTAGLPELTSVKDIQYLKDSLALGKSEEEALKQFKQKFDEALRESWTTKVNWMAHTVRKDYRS

Sequence of PI3-kinase p110-delta/p85-alpha (P27986 whole entry, one chain of several): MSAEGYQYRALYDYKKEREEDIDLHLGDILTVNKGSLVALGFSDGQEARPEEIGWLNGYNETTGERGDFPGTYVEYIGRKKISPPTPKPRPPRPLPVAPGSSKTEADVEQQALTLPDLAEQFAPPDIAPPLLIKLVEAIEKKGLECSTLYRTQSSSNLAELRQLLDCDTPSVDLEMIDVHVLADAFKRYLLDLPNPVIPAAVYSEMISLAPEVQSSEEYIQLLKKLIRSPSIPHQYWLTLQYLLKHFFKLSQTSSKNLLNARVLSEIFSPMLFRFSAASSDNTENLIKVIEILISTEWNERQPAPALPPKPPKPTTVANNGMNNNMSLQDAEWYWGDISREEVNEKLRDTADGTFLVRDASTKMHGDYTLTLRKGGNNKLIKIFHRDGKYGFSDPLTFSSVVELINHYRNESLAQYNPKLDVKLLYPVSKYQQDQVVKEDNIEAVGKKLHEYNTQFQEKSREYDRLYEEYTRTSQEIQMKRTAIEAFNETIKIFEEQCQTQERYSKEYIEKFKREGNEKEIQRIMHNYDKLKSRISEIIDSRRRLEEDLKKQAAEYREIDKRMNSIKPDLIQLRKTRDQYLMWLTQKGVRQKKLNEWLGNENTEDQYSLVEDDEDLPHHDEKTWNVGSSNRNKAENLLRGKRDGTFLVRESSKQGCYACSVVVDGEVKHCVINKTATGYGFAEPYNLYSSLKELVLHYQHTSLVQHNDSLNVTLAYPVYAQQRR
Sequence of PI3-kinase p110-alpha/p85-alpha (P27986 whole entry): as the sequence (P27986 whole entry, one chain of several) above
Sequence of PI3-kinase p110-alpha/p85-alpha (P42336 whole entry): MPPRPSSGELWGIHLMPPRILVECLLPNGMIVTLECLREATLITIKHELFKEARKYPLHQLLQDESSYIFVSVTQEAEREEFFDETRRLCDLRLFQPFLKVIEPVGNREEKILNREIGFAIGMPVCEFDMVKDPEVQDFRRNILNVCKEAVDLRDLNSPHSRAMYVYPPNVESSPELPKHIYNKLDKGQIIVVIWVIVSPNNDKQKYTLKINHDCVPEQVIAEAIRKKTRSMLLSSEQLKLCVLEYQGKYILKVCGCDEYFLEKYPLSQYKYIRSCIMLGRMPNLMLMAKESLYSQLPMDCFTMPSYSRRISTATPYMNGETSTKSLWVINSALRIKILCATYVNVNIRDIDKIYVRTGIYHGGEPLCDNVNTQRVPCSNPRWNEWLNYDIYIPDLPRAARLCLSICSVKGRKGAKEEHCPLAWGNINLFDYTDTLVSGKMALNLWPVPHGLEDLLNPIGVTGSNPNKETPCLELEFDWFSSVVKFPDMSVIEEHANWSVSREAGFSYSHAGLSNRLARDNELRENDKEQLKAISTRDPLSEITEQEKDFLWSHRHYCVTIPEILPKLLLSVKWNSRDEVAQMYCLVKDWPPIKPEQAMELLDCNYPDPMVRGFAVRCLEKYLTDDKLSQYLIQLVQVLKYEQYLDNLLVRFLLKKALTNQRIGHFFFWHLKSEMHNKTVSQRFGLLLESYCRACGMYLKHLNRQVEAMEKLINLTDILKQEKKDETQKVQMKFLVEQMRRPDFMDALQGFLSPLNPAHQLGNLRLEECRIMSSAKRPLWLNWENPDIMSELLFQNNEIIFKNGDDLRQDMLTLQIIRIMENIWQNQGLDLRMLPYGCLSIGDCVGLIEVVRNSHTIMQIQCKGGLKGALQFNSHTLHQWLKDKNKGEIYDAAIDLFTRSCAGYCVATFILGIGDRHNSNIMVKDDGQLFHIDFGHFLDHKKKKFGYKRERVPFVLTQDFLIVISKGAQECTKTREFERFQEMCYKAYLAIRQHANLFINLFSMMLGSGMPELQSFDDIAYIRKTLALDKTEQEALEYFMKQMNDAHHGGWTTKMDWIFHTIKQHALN

Row | inhibition [1] | inhibition [3] | Ratio IC50 (Homo sapiens) | inhibition [6] | AUC(0-t) at 24 h [8] [ng·h/mL] | IC50 [9] [µM] | IC50 [10] [µM] | Cmax [11] [ng/mL] | IC50 [12] [µM] | SMILES | viability at 10 µM (SU-DHL-5) [%] | viability at 20 µM (MOLT-4 [2]) [%] | Activity (SU-DHL10) [%] | Activity (MOLT-4 [4]) [%] | Activity [5] | Activity (MOLT-4 [7]) [%]
1 | Active | Active | 95.5 | Active |  |  |  |  |  | Cc1cccc2nc([C@@H](Nc3ncnc4nc[nH]c34)C3CC3)n(-c3ccccc3)c(=O)c12 | 20.2 | 41 | 4.16 | 42.3 | Non-Toxic | 3.3
2 | Active | Active |  | Active | 81 | 0.222 | 0.00039 | 18.3 | 0.199 | O=c1c2c(F)cccc2nc([C@@H](Nc2ncnc3nc[nH]c23)C2CC2)n1-c1ccccc1 | 34.8 | 49.5 | 1.77 | 30.3 | Non-Toxic | 2.47

Source: ChEMBL document CHEMBL4834477, “Synthesis and biological evaluation of novel purinyl quinazolinone derivatives as PI3Kδ-specific inhibitors for the treatment of hematologic malignancies” (Bioorg Med Chem, 2021)
